Measurements from ChEMBL document CHEMBL1129681, “Synthesis, absolute configuration, and biological profile of the enantiomers of trans-[2-(2,6-dimethoxyphenoxy)ethyl] [(3-p-tolyl-2,3-dihydro-1,4-benzodioxin-2-yl)methyl]amine (mephendioxan), a potent competitive alpha 1A-adrenoreceptor antagonist” (J Med Chem, 1996).

Assays:
[1] = biological target: T1, Adrenergic receptor alpha-2 (Rattus norvegicus, UniProt P22086+P19328+P22909); assay: (§1) Binding affinity towards Alpha-2 adrenergic receptor in rat cerebral cortex using [3H]rauwolscine as radioligand; format: tissue-based
T1 sequence (P22086 whole entry): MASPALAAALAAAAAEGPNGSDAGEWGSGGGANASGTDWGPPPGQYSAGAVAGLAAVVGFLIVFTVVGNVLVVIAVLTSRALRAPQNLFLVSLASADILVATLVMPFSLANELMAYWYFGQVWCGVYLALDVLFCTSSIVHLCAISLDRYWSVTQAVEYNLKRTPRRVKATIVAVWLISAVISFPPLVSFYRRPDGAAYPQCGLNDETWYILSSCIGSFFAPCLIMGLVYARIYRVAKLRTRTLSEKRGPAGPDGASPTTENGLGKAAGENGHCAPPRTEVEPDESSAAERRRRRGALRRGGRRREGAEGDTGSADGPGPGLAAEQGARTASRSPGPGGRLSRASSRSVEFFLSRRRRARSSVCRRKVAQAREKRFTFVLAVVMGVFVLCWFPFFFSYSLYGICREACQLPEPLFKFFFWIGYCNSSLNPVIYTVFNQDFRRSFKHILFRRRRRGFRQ
T1 sequence (P19328 whole entry): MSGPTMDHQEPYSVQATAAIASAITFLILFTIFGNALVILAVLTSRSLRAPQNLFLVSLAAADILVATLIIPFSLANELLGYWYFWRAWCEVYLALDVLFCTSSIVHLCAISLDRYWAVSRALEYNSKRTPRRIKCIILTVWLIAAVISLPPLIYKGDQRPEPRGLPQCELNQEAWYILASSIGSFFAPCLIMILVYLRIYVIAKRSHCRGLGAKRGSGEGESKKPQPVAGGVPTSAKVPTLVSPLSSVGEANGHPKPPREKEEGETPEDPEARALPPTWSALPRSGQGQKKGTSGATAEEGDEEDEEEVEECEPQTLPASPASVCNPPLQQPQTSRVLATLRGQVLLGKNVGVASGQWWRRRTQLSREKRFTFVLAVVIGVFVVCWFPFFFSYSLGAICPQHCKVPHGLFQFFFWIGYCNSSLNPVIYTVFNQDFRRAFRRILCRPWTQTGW
T1 sequence (P22909 whole entry): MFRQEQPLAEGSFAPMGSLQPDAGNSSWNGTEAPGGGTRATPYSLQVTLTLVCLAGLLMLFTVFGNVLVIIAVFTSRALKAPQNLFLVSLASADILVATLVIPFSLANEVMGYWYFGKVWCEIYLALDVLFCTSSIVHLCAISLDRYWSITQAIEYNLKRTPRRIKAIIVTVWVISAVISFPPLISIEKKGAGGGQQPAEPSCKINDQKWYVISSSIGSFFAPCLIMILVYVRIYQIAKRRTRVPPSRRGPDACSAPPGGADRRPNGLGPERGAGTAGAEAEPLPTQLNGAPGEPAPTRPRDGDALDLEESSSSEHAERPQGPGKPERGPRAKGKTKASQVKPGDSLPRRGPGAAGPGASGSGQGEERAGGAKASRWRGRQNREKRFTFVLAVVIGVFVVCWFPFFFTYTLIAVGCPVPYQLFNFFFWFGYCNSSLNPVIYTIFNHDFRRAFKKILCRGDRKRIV
Summary of the method: (§2)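 Rat brain membranes (native receptors): cerebral cortex for α1 with [3H]prazosin (79.2 Ci/mmol) and α2 with [3H]rauwolscine (80.5 Ci/mmol); hippocampus for 5-HT1A with [3H]8-OH-DPAT (162.9 Ci/mmol); striatum for D2 with [3H]spiperone (17.7 Ci/mmol). Radioligand competition by test drug; mean ± SE of at least three separate experiments in triplicate.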

[2] = biological target: T2, Alpha-1D adrenergic receptor (Rattus norvegicus, UniProt P23944); assay: Binding affinity towards Alpha-1D adrenergic receptor in rat brain using [3H]prazosin as radioligand; format: tissue-based
T2 sequence (P23944 whole entry): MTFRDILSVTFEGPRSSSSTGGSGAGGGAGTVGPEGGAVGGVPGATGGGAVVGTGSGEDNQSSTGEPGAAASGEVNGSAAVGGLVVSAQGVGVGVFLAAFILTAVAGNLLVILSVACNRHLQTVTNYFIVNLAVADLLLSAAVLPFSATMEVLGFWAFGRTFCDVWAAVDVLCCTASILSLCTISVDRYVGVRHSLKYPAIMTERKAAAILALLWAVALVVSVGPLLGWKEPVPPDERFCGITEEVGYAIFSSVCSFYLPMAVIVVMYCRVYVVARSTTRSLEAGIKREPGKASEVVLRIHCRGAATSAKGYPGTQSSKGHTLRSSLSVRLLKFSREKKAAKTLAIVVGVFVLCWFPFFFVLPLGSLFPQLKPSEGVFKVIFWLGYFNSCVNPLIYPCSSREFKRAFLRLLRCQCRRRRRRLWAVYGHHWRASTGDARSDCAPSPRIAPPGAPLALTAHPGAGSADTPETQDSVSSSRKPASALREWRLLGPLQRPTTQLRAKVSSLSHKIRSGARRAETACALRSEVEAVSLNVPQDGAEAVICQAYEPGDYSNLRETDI

[3] = biological target: T3, Alpha-1B adrenergic receptor (Rattus norvegicus, UniProt P15823); assay: Binding affinity towards Alpha-1B adrenergic receptor in rat liver using [3H]prazosin as radioligand
T3 sequence (P15823 whole entry): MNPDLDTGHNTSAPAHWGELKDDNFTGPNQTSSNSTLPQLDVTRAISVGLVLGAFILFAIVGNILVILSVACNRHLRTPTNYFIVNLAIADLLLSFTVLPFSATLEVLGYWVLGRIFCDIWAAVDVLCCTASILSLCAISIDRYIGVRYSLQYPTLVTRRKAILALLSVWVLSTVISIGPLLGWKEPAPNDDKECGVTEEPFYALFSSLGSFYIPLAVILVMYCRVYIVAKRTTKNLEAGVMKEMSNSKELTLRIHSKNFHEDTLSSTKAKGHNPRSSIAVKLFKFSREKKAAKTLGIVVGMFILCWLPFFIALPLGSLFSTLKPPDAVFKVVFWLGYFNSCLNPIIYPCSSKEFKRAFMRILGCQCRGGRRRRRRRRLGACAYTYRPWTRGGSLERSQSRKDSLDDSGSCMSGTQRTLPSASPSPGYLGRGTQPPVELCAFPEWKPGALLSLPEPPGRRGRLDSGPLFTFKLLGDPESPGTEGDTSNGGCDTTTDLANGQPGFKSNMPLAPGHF

[4] = biological target: T4, Adrenergic receptor alpha-2 (Rattus norvegicus) (UniProt P22086+P19328+P22909); details: Vas deferens
[5] = biological target: T5, Alpha-1A adrenergic receptor (Rattus norvegicus, UniProt P43140); assay: Binding affinity towards Alpha-1A adrenergic receptor in rat hippocampal membranes using [3H]prazosin as radioligand; format: cell membranes, Hippocampus
T5 sequence (P43140 whole entry): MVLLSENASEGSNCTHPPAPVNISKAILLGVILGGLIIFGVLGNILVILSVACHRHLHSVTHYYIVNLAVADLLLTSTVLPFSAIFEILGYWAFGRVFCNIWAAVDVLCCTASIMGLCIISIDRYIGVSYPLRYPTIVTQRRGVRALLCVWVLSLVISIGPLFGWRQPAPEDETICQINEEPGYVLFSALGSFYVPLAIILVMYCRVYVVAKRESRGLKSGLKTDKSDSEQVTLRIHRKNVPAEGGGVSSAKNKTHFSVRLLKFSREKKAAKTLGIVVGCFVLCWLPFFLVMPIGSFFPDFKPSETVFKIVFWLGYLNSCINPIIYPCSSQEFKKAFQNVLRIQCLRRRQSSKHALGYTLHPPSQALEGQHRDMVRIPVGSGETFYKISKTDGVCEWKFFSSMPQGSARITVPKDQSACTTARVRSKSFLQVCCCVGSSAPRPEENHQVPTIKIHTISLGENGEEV
Summary of the method: (§3)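 Native α1A site from rat hippocampus membranes pretreated with CEC, labelled with [3H]prazosin in competition binding. Mean ± SE of at least three separate experiments, each run in triplicate.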

[6] = biological target: T6, 5-hydroxytryptamine receptor 1A (Rattus norvegicus, UniProt P19327); assay: Binding affinity towards 5-hydroxytryptamine 1A receptor in rat hypocampus membrane using [3H]8-OH-DPAT as radioligand; format: cell membranes; summary of the method: as §2
T6 sequence (P19327 whole entry): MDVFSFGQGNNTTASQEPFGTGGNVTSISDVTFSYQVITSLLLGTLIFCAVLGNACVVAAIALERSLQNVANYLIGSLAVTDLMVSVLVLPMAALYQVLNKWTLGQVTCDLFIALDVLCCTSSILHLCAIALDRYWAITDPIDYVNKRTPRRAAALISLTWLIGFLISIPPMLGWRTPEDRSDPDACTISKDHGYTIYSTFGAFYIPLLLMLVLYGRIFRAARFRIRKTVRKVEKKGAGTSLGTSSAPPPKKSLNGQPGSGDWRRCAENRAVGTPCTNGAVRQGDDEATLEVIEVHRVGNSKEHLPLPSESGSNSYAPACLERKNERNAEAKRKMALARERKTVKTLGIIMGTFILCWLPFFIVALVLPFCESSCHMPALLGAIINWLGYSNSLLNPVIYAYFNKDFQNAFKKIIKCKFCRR

[7] = biological target: T7, Adrenergic receptor alpha-1 (Rattus norvegicus, UniProt P15823+P23944+P43140); assay: pA2 values was evaluated against Alpha-1 adrenergic receptor in the isolated Rat Vas Deferens; format: functional, tissue-based
T7 sequence (P15823 whole entry): T3 sequence (P15823 whole entry)
T7 sequence (P23944 whole entry): T2 sequence (P23944 whole entry)
T7 sequence (P43140 whole entry): T5 sequence (P43140 whole entry)
Summary of the method: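 Functional antagonism was measured in isolated tissue. Dose ratios were taken at agonist EC50 values at three antagonist concentrations, each concentration tested five times. pA2 was derived from Schild plots constrained to slope -1 and is reported as mean ± SE of n experiments.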

D(2) dopamine receptor [8] = biological target: T8, D(2) dopamine receptor (Rattus norvegicus, UniProt P61169); assay: Binding affinity towards Dopamine receptor D2 in rat striatum using [3H]spiperone as radioligand; format: tissue-based; summary of the method: as §2
T8 sequence (P61169 whole entry): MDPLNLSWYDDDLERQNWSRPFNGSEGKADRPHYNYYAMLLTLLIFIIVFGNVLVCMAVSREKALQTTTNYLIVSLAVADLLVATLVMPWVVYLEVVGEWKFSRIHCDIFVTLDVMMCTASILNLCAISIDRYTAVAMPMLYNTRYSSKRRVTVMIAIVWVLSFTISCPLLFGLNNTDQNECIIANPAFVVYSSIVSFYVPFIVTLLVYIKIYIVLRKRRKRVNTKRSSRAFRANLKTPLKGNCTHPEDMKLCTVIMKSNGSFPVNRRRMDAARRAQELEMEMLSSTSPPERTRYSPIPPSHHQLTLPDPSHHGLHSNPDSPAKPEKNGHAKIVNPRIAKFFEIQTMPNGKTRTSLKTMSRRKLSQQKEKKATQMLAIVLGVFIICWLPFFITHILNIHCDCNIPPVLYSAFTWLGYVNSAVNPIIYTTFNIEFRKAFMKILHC

[9] = biological target: T7, Adrenergic receptor alpha-1; assay: Binding affinity towards Alpha-1 adrenergic receptor in rat cerebral cortex using [3H]prazosin as radioligand; format: tissue-based; summary of the method: as §2
[10] = biological target: T9, Alpha-1A adrenergic receptor (Bos taurus, UniProt P18130); assay: Binding affinity towards Alpha-1A adrenergic receptor in bovine brain using [3H]prazosin as radioligand
T9 sequence (P18130 whole entry): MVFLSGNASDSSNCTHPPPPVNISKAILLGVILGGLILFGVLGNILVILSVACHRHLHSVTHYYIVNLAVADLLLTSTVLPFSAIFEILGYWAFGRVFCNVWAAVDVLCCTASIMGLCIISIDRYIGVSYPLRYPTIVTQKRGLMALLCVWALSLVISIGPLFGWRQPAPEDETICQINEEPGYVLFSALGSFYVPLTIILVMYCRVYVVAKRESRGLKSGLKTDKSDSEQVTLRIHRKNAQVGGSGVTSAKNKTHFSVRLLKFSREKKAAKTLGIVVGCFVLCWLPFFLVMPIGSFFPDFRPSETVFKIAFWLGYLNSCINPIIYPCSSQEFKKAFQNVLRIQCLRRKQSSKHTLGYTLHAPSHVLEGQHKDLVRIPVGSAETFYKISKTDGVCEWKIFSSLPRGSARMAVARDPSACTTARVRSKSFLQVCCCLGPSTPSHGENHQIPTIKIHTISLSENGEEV
Summary of the method: (§4)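 Membranes (35-70 µg protein) from COS-7 cells transiently expressing bovine α1a, hamster α1b or rat α1d adrenoceptor. Incubated with 0.3-0.6 nM [3H]prazosin ± displacer in 50 mM Tris-HCl pH 7.4, 10 µM pargyline, 0.1% ascorbic acid, 30 min at 25 °C. Stopped with ice-cold buffer, then rapid filtration. Mean ± SE of ≥3 experiments in triplicate.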

[11] = biological target: T4, Adrenergic receptor alpha-2 (Rattus norvegicus); details: Vas deferens; remark: listed apart in the source
[12] = biological target: T4, Adrenergic receptor alpha-2 (Rattus norvegicus); assay: as §1; format: tissue-based; summary of the method: as §2
D(2) dopamine receptor [13] = biological target: T8, D(2) dopamine receptor; assay: In vitro inhibitory activity against [3H]spiperone binding to Dopamine receptor D2
[14] = biological target: T9, Alpha-1A adrenergic receptor; assay: Binding affinity towards Alpha-1A adrenergic receptor in bovine brain using [3H]-prazosin as radioligand; summary of the method: as §4
[15] = biological target: T5, Alpha-1A adrenergic receptor; assay: Binding affinity towards Alpha-1A adrenergic receptor in rat hippocampus (+ 10 uM) […] membrane using [3H]prazosin as radioligand; format: tissue-based; summary of the method: as §3

SMILES	Ki [1] [nM]	Ki [2] [nM]	Ki [3] [nM]	-Log KB [4]	Ki [5] [nM]	Ki [6] [nM]	pA2 [7]	Ki (D(2) dopamine receptor [8]) [nM]	Ki [9] [nM]	Ki [10] [nM]	-Log KB [11]	Affinity [12] [µM]	Ki (D(2) dopamine receptor [13]) [nM]	Ki [14] [nM]	Ki [15] [nM]
COc1cccc(OC)c1OCCNC[C@@H]1Oc2ccccc2O[C@H]1c1ccc(C)cc1	4293	6.57	62.6	< 5	1.76	889	8.92	86.5	9.97	0.35	–	–	–	–	–
COc1cccc(OC)c1OCCNC[C@H]1Oc2ccccc2O[C@@H]1c1ccc(C)cc1	2142	191	774	< 5	40.3	1260	7.59	827	121.2	8.34	–	–	–	–	–

More lines, now with the values ahead:

Ki [1] [nM]	Ki [2] [nM]	Ki [3] [nM]	-Log KB [4]	Ki [5] [nM]	Ki [6] [nM]	pA2 [7]	Ki (D(2) dopamine receptor [8]) [nM]	Ki [9] [nM]	Ki [10] [nM]	-Log KB [11]	Affinity [12] [µM]	Ki (D(2) dopamine receptor [13]) [nM]	Ki [14] [nM]	Ki [15] [nM]	SMILES
1611	–	–	–	–	–	–	–	–	–	–	–	–	–	–	COC(=O)C1=C(C)NC(C)=C(C(=O)OCCCN2CCC(c3ccccc3)(c3ccccc3)CC2)[C@H]1c1cccc([N+](=O)[O-])c1 [NIGULDIPINE]
14.72	6.26	–	–	1.29	7.26	9.13	123	8.72	0.62	6.29	–	–	–	–	COc1cccc(OC)c1OCCNCC1COc2ccccc2O1 (stereo not given)
–	11.8	103	< 5	–	606	8.67	–	17.03	–	–	3.5	82.3	0.91	5.32	COc1cccc(OC)c1OCCNCC1Oc2ccccc2OC1c1ccc(C)cc1 (racemic)
